The target in assay [1] is T1, D(4) dopamine receptor (Homo sapiens, UniProt P21917).
T1 sequence (P21917 whole entry): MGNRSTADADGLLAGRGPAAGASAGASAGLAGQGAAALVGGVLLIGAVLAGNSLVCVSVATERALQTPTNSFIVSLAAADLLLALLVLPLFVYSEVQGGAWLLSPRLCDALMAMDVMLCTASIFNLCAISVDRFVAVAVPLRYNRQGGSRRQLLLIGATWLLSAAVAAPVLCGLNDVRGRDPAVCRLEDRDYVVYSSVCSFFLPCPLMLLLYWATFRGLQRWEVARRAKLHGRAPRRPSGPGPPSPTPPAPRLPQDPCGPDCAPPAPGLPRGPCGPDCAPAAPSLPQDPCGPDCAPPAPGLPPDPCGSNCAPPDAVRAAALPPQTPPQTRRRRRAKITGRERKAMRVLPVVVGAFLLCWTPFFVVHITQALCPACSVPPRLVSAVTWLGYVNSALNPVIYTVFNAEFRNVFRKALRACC
As to the kind of experiment: Binding affinity using [3H]spiperone displacement from cloned human Dopamine receptor D4.2 expressed in CHO-K1 cells. It is filed as cell-based.

The target in assay [2] is T2, D(4) dopamine receptor (Homo sapiens) (UniProt P21917).
T2 sequence (whole entry): T1 sequence (P21917 whole entry)
Put plainly: Compound was tested for the inhibition of [3H]thymidine uptake in CHO p-5 cells transfected with human Dopamine receptor D4.2. It is filed as functional, cell-based. Put shortly:
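Antagonism of quinpirole (full agonist) stimulated mitogenesis in CHO cells expressing human D4.2. After 18 h, [3H]thymidine 0.25 μCi/well for 2 h, trypsin 1 h, then filtered and counted. Intrinsic activity taken relative to quinpirole; IC50 derived.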

For assay [3], the target named is Dopamine D2 receptor (Homo sapiens). As to the kind of experiment: Binding affinity using [3H]spiperone against cloned human Dopamine receptor D2L expressed in CHO-K1 cells.
Assay [4] has as its system Rattus norvegicus. As to the kind of experiment: Behavioral effect expressed as inhibition of spontaneous motor activity in rats, ip; NA=Not active. It is filed as functional, organism-based.
Assay [5] addresses T3, 5-hydroxytryptamine receptor 1A (Mus musculus, UniProt Q64264).
T3 sequence (Q64264 whole entry): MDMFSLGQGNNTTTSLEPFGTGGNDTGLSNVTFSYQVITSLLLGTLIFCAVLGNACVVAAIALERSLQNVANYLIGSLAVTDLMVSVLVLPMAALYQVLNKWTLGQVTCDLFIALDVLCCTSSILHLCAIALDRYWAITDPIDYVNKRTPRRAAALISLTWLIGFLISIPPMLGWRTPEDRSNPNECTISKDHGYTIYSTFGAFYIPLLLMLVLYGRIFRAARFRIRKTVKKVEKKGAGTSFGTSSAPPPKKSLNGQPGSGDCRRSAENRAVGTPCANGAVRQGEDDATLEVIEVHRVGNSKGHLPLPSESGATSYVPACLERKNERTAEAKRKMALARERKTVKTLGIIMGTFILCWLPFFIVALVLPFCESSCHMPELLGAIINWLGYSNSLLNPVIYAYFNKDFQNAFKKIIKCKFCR
Put plainly: Compound was tested for binding affinity using [3H]8-OH-DPAT against 5-hydroxytryptamine 1A receptor.

In assay [6] the test system is Mus musculus. As to the kind of experiment: Behavioral effect expressed as reversal of prepulse inhibition of acoustic startle in mice, ip; active at 30 mg/kg. It is filed as functional, organism-based. Details: dose 30 mg/kg. Put shortly:
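Vehicle or test compound given ip 15 min before sc saline or apomorphine (0.25 mg/kg); 30-min session of 90 trials after 5-min 70 dB white-noise acclimation, prepulses 2–16 dB over background (20 ms), startle pulses 40 ms. %PPI from 16-dB prepulse; t-test; minimal effective dose reported.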

Assay [7] addresses 5-hydroxytryptamine receptor 2A (Bos taurus, UniProt Q75Z89). Put plainly: Compound was tested for binding affinity using [3H]ketanserin against 5-hydroxytryptamine 2 receptor.
Assay [8] deals with Rattus norvegicus. Put plainly: Behavioral effect expressed as inhibition of amphetamine-stimulated locomotor activity in rats, ip. It is filed as functional.
In assay [9] the test system is Rattus norvegicus. Put plainly: Compound was tested for the levels of striatal dopamine synthesis in rat after a dosage of 10 mg/kg intraperitoneally and expressed as % of control animals. It is filed as functional. To be noted: route intraperitoneal.
The target of assay [10] is D(3) dopamine receptor (Homo sapiens, UniProt P35462). As to the kind of experiment: Compound was tested for binding affinity using [3H]spiperone against cloned human Dopamine receptor D3 expressed in CHO-K1 cells. It is filed as cell-based. Put shortly: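 Cloned human receptors expressed in CHO-K1 cells, displacement of [3H]spiperone; Ki from six concentrations run in triplicate, nonlinear regression.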
Chain of D(3) dopamine receptor (P35462 whole entry): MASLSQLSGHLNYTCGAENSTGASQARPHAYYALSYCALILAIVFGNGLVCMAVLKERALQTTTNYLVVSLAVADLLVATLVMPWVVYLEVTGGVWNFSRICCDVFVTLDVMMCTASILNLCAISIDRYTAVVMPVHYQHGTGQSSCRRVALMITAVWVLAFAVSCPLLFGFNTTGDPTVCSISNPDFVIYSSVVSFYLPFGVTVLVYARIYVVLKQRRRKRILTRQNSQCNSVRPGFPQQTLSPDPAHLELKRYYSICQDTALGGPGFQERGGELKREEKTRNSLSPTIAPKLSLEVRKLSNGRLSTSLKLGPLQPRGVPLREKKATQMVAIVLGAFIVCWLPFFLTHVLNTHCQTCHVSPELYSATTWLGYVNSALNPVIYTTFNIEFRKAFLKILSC

For assay [11], the system named is Rattus norvegicus. As to the kind of experiment: Behavioral effect expressed as catalepsy test in rats, po; NA=Not active. It is filed as functional, organism-based. Put shortly: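 Rats dosed orally; front paws placed on an elevated bar, time (s) paws stayed on bar recorded over three consecutive 1-min trials, retested 2 h postdose. Value is mean response time for third trial.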

Assay [12] has as its system Rattus norvegicus. Put plainly: Compound was tested for the levels of hippocampal dopamine synthesis in rat after a dosage of 10 mg/kg intraperitoneally and expressed as % of control animals. The settings on record: route intraperitoneal. It is filed as functional, Hippocampus.
Assay [13] concerns Rattus norvegicus. Put plainly: Compound was tested for the levels of hippocampal dopamine synthesis in rat after a dosage of 10 mg/kg intraperitoneally and expressed as % of control. It is filed as functional, Hippocampus. The settings on record: route intraperitoneal. A digest of the protocol:
(§1)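 Rats given drug 10 mg/kg ip 60 min before and NSD 1015 (decarboxylase inhibitor) 30 min before decapitation; striatal and hippocampal DOPA by HPLC with electrochemical detection, as percentage increase over control; mean of 4 animals.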

Assay [14] has as its target T2, D(4) dopamine receptor (Homo sapiens). As to the kind of experiment: Compound was tested for the inhibition of [3H]-thymidine uptake in CHO p-5 cells transfected with Dopamine receptor D4.2. It is filed as functional, cell-based.
The subject of assay [15] is Rattus norvegicus. As to the kind of experiment: Compound was tested for the levels of striatal dopamine synthesis in rat after a dosage of 10 mg/kg intraperitoneally and expressed as % of control. It is filed as functional. The settings on record: route intraperitoneal. Put shortly:
as §1

Assay [16] addresses T2, D(4) dopamine receptor (Homo sapiens). As to the kind of experiment: Ratio of receptor binding towards D2 to D4 receptor. Put shortly:
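Ki from [3H]spiperone displacement at cloned human D2L and D4.2 receptors expressed in CHO-K1 cells. Six concentrations run in triplicate, fitted by nonlinear regression. Ratio taken as D2L Ki over D4.2 Ki.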

The source made the active and inactive calls. The rule behind the calls is not given here.

Chain of 5-hydroxytryptamine receptor 2A (Q75Z89 whole entry): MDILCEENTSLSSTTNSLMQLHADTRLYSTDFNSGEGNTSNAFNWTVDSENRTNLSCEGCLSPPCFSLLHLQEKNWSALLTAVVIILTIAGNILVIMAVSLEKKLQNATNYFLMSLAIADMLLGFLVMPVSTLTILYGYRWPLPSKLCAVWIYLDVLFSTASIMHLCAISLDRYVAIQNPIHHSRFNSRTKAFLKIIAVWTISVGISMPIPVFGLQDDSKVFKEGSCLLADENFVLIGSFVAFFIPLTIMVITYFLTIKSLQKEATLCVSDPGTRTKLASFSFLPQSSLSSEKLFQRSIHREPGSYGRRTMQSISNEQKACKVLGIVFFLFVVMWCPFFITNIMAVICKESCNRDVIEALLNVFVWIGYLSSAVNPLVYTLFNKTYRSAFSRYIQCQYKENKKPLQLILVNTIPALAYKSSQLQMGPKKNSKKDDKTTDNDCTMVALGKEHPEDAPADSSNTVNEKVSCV

In turn, `COc1ccc(N2CCN(Cc3ccc4ccc(=O)oc4c3)CC2)cc1` displayed a Ki in [1] of 75 nM.

Take `Cc1ccc(NCCNCc2ccc3ccc(=O)oc3c2)cc1`: the Intrinsic activity in [2] was 0%.

In [1], `Cc1cccc(N2CCN(Cc3ccc4oc(=O)ccc4c3)CC2)c1` returned a Ki of 74 nM.

For `Cc1ccccc1N1CCN(Cc2ccc3ccc(=O)oc3c2)CC1`, the Ki in assay [1] was 16 nM; in [3], 1940 nM.

With `O=c1ccc2ccc(CNCCNc3ccccc3)cc2o1`, the Control entry in assay [4] and in assay [11] was “inactive” throughout. In [2], the Intrinsic activity is 0%. Moreover, the Ki in assay [5] is 3710 nM; in assay [7], more than 4350 nM; in [10], 424 nM. Moreover, in assay [6], the Behavioral effect result was “Active”. For the same compound, the ED50 in assay [8] came out at 3 mg/kg. Also, the Control was 20% in assay [9] and 32% in [12].

Turning to `Cc1cccc(N2CCN(Cc3ccc4ccc(=O)oc4c3)CC2)c1`, the inhibition constant Ki in assay [1] worked out at 32 nM; in [3], 4400 nM.

`CCN(CCNc1ccccc1)Cc1ccc2ccc(=O)oc2c1` showed a Ki in assay [1] of 410 nM.

Turning to `CC(C)(C)c1ccc(N2CCN(Cc3ccc4ccc(=O)oc4c3)CC2)cc1`, the Ki in [1] amounted to 227 nM.

In turn, `O=c1ccc2ccc(CN3CCN(c4ccc(Cl)cc4)CC3)cc2o1` came in with a Ki in assay [1] of 93 nM.

Regarding `Cc1ccc(N2CCN(Cc3ccc4oc(=O)ccc4c3)CC2)cc1`, the Control is on record as -16% in assay [13] and 22% in [15]. Also, the inhibition constant Ki in assay [1] was found to be 11 nM; in assay [3], 5836 nM. In [14], this compound had an Intrinsic activity of 0%.

For `Cc1ccc(N2CCN(Cc3ccc4ccc(=O)oc4c3)CC2)cc1C`, the Ki in [1] amounted to 14 nM; in [3], 433 nM.

Take `O=c1ccc2ccc(CN3CCN(c4ccccc4)CC3)cc2o1`: the Ki was determined as 27 nM in assay [1] and 5300 nM in assay [3].

`CCN(CCNCc1ccc2ccc(=O)oc2c1)c1ccccc1`: the Ki in assay [1] came out at 2660 nM.

`O=c1ccc2ccc(CN3CCN(c4ccc(F)cc4)CC3)cc2o1` returned a Ki in [1] of 59 nM.

Consider `O=c1ccc2ccc(CN3CC=C(c4ccccc4)CC3)cc2o1`, for which the Ki in assay [1] is 4.4 nM; in assay [3], 121 nM.

In assay [1], `O=c1ccc2ccc(CN3CCC(c4ccccc4)CC3)cc2o1` gave a Ki of 19 nM.

The compound `Cc1ccc(N2CCN(Cc3ccc4ccc(=O)oc4c3)CC2)cc1Cl` showed an Intrinsic activity in assay [2] of 0%. Besides, the inhibition constant (Ki) in [1] worked out at 6.9 nM; in assay [3], 5882 nM. Further, the Control came to 19% in [9] and 27% in [12]. Moreover, in assay [16], the Ratio came out at 852.

Usually Ki stands for a measure of affinity in units of concentration, obtained from inhibition or displacement. A higher Ki goes with lower affinity. Broadly, the ED50 is the dose that gives a 50% effect, or the effect in half of the subjects.

The values above are taken from ChEMBL document CHEMBL1132384, “Design, synthesis, and evaluation of chromen-2-ones as potent and selective human dopamine D4 antagonists” (J Med Chem, 1999).
